Assay outcomes from PubChem BioAssay.
Pf gametocyte: P. falciparum stage V gametocyte viability inhibition. P. falciparum stage V gametocytes, ATP luminescence, 24 h. inhibition, % at 10.9 µM. actives 0.065% (n = 150,000). AID 743093;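 active = inhibition above the mean plus 3 SD of compounds within the control limits, set per campaign, cut at about 38% in these data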
APP 5'UTR act: activates APP 5'UTR luciferase reporter | SH-SY5Y APP 5'UTR luciferase reporter, luminescence; zero percent = DMSO vehicle wells | activation, % at 2 µM | actives 1% (n = 190,000);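 active = activation above a set limit, based on mean plus 3 SD of controls, cut at about 140% in these data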
STAT3 act: activators of IL-6 induced STAT3 signaling; U3A cells, IL-6 STAT3-luciferase reporter, luminescence; 100% = signal with IL-6 EC80 alone; actives 0.91% (n = 190,000); activation (% of control), % at 5.6 µM;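 active = activation above the screen-wide mean of compound activation plus 3 SD, cut at about 130% in these data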
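Material: STAT3-luciferase reporter U3A cells. Controls: IL-6-treated wells, 100% activation. Read-out: % activation versus median of IL-6-stimulated wells. Probe or stimulus: IL-6 stimulus at 33 ng/mL final. Timing: compound 1 h, then IL-6 6 h at 37 °C. Signal: reporter luminescence signal.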
STAT1 inh: inhibitors of IFN-gamma induced STAT1 signaling; AID 920; actives 0.35% (n = 200,000); NIH 3T3 STAT1-luciferase reporter, luminescence; inhibition, % at 5.5 µM;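 active = inhibition above a set limit, the mean inhibition across all tested compounds plus 3 SD, cut at about 34% in these data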
NF-kB expr up: raises NF-kB expression in human neuronal cells | NF-kB reporter expression; stronger effect = higher value | fold change at 12.5 µM | actives 1.6% (n = 190,000) | AID 1239; in the data active = fold change above about 3.3
STAT1 act: increases IFN-gamma driven STAT1 reporter signal | NIH 3T3 STAT1-luciferase reporter, luminescence; 100% = IFN-gamma alone, no compound | activation (% of control), % at 5.5 µM | actives 2.6% (n = 200,000) | AID 932;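 active = activation above the screen-wide mean activation plus 3 SD, cut at about 130% in these data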
Hits are given with their value; i = inactive; nt = no result shown. Shown are actives, neighbours in structure and some others; about 3.9% of the full set was active somewhere.

SMILES	Pf gametocyte	APP 5'UTR act	STAT3 act	STAT1 inh	NF-kB expr up	STAT1 act
Cc1ccc2nc(-c3ccc(N)cc3)sc2c1	i	nt	nt	nt	nt	nt
CC(=O)N=c1sc2ccccc2n1C	nt	i	i	i	i	i
CCCCCCCCCC[n+]1cccc2c3ccccc3ccc21	i	i	i	50.8	i	i
Cc1ccc2nc(-c3ccc(NC(=S)NCC(C)(C)CN(C)C)cc3)sc2c1	i	nt	nt	nt	nt	nt
CCc1ccc(C2CC(c3ccco3)=NN2S(C)(=O)=O)cc1 (stereo not given)	nt	154.7	i	i	4.83	138.0
N/C(=N\OC(=O)c1ccc2c(c1)OCO2)c1ccc([N+](=O)[O-])cc1	i	i	i	i	i	129.2
O=C(Nc1ccccc1Cl)c1cccc(COc2cc(Cl)ccc2Cl)c1	nt	i	i	i	i	129
O=C1NCCN/C1=C\C(=O)c1ccc(Cl)cc1	i	nt	nt	nt	nt	nt
C=CCC[C@@H](Cc1ccc(F)cc1)C(=O)OC[C@@H](Cc1c[nH]c2ccccc12)NC(=O)[C@H](CC=C)CC(=O)N[C@H](CO)Cc1ccccc1	i	nt	nt	nt	nt	nt
COc1ccccc1/C=C(/NC(=O)c1ccc(Cl)cc1Cl)C(=O)O	nt	i	i	i	i	i
Cc1[nH]n(-c2cccc(Cl)c2)c(=O)c1C=NCC(C)C	i	i	i	i	i	144.3
Cc1ccccc1CSc1nnc(C)n1N	nt	i	i	i	i	i
CN(C)/C=N/C(=S)Nc1ccc(Cl)cc1Cl	i	i	i	i	i	131.8
Cc1ccc(S(=O)(=O)N2CCOCC2)cc1NC(=O)CSc1nnnn1C	i	i	i	i	i	i
CC(/C=C/c1ccccc1)=N/O	i	i	i	i	i	i
Cc1ccc(-c2noc(CSc3ccccc3)n2)cc1	i	170.0	i	i	4.4	i
Clc1ccc(-c2cn3cccnc3n2)cc1Cl	nt	i	i	i	i	i
CC(C)C12CN3CC(C(C)C)(CN(C1)C3c1ccc([N+](=O)[O-])o1)C2=O (stereo not given)	i	nt	nt	nt	nt	nt
CSc1nc2ccc(NC(=O)c3cc4ccccc4o3)cc2s1	nt	139.9	i	i	4.87	139.2
CC(C)C(NC(=O)OCc1ccccc1)C(=O)N1CCOCCOCCOCC1 (stereo not given)	i	i	i	i	i	i
Clc1ccc(OCc2nnc(-c3ccccc3Br)o2)c(Cl)c1	i	i	i	i	4.05	i
Cn1cccc1/C=N/NC(=O)c1sc2ccccc2c1Cl	nt	i	i	i	i	131
S=C1c2ccccc2CN1c1ccccc1	nt	i	i	i	i	i
Fc1ccc(F)c(C2=NNC(=Nc3ccccc3F)SC2)c1	i	i	i	i	5.1	143
Cc1ccccc1-n1nnnc1Sc1nnnn1-c1ccccc1	nt	i	i	i	i	i
SMILES	Pf gametocyte	APP 5'UTR act	STAT3 act	STAT1 inh	NF-kB expr up	STAT1 act
COc1cccc(NC(=O)Nc2cccc(C(=O)O)c2)c1	nt	i	i	87.7	i	i
COc1ccc2cc(C(N)=O)/c(=N/NC(=O)c3ccco3)oc2c1	i	i	i	i	i	i
COc1cccc(CC2(CO)CCCN(Cc3ccc(C)s3)C2)c1 (stereo not given)	i	i	i	i	i	i
CC12COC3(C(=O)Nc4ccc5ccccc5c4)CC1CCC32C (stereo not given)	i	i	i	i	i	143.5
[O-]/C(=C(\C(=S)Nc1cccc2ccccc12)[n+]1ccccc1)c1ccc2c(c1)OCCO2	i	i	134	i	i	i
COc1cc2c(cc1OC)-c1cc(N3CCc4ccccc43)nc(=O)n1CC2	i	nt	nt	nt	nt	nt
O=c1[nH]c(CSc2nnc3ccccn23)nc2cc(C(F)(F)F)ccc12	i	i	i	i	nt	i
CC(=O)Nc1nnc(CCS(=O)(=O)c2ccc(C)cc2)s1	i	nt	nt	nt	nt	nt
COc1ccc(C(=O)COC(=O)c2cccnc2Cl)c(OC)c1	nt	i	i	i	i	141
O=C(/C=C\c1cccs1)N1CCN(Cc2ccc3c(c2)OCO3)CC1	nt	i	i	i	i	i
COc1ccc2occ(C(=O)c3ccccc3)c2c1	i	i	i	i	i	135
CCN1/C(=C/C(C)=C/c2sc3ccccc3[n+]2CC)Sc2ccccc21	i	i	i	45.1	i	i
O=C(O)c1sc2cc(C(F)(F)F)cnc2c1-c1ccccn1	i	i	i	i	i	i
CCOC(=O)c1c(C)[nH]c(C(=O)COC(=O)C2CC2C)c1C (stereo not given)	i	180	i	i	4.1	150
CCCCOc1ccc(OC(=O)c2cccnc2)cc1	nt	i	i	i	i	i
O=C1NCCN/C1=C\C(=O)c1ccc(F)cc1	i	nt	nt	nt	nt	nt
c1ccc2c(-c3nnc(SCc4cn5ccccc5n4)o3)c[nH]c2c1	nt	i	i	i	i	i
CCCCCCOC(=O)Sc1nc2ccccc2o1	i	i	i	i	4.1	i
O=C(Nc1ccc(Br)cn1)c1ccc2nccnc2c1	nt	i	i	i	nt	149.1
N#C/C(=N\Nc1ccc([N+](=O)[O-])cc1)C(=N)N1CCOCC1	i	nt	nt	nt	nt	nt
c1ccc2oc(SCc3nc4ccccc4s3)nc2c1	nt	i	138.1	i	i	138.6
CCCn1c(=N)n(CC(=O)c2cccs2)c2ccccc21	i	i	i	i	i	i
CCOC(=O)COn1c(=O)c(-c2cc3ccccc3o2)[n+]([O-])c2ccccc21	i	i	150.7	i	i	142.4
Cc1nc(-c2ccc(NC(=O)C3CCCCC3)cc2)cs1	nt	167.4	i	i	3.51	137.9
Cc1ccccc1-c1cc(C(=O)NCc2cccc(C(F)(F)F)c2)nn1CC1CC(c2cccc([N+](=O)[O-])c2)=NO1 (stereo not given)	i	nt	nt	nt	nt	nt
SMILES	Pf gametocyte	APP 5'UTR act	STAT3 act	STAT1 inh	NF-kB expr up	STAT1 act
CCN1CCCC1CNC(=O)c1cc2c(-c3cccc(OC)c3)nn(C)c2s1 (stereo not given)	nt	i	i	i	i	i
O=C(O)c1ccc(NC(=O)c2cn(-c3ccccc3)nc2-c2ccc(F)cc2)cc1	i	i	i	i	i	135
Cc1nc(N)sc1C(=O)N/N=C/c1ccco1	i	i	i	i	i	i
O=C(NCc1ccc(OC(F)(F)F)cc1)c1cccc2c1C(=O)c1ccc(N3CCCC3)cc1S2(=O)=O	38.9	nt	nt	nt	nt	nt
O=C(COC(=O)Cc1ccccc1F)Nc1cc(S(=O)(=O)N2CCOCC2)ccc1N1CCCC1	i	i	i	i	i	i
CC(C)(C)S(=O)(=O)c1cnc2c(-c3ccc(F)cc3)cnn2c1N	i	i	i	i	i	i
CCc1ccc2oc(-c3cc(N=Cc4cccc(OC)c4O)ccc3O)nc2c1	nt	161.9	i	i	4.16	i
O=C1c2cccc(Cl)c2C(=O)c2c1cccc2N1CCCC1	i	i	137.0	i	nt	i
CC(C)n1c(/C=C/c2ccccc2)nc2ccccc21	i	i	i	i	i	i
FC(F)(F)c1cccc(N2CCN(C3CC4CCC3C4)CC2)c1 (stereo not given)	i	nt	nt	nt	nt	nt
Cc1cc2nc(-c3ccc(SCC(=O)Nc4ccc5c(c4)OCCO5)nc3)[nH]c2cc1C	nt	180	i	i	i	i
C=CCSc1nc2ccccc2n1C(=O)/C=C/c1cc(OC)c(OC)c(OC)c1	nt	i	i	i	i	145
COc1ccc(C)cc1NC(=O)COC(=O)c1ccc([N+](=O)[O-])o1	i	i	i	i	i	i
CSc1nc2ccc(NC(=O)c3ccco3)cc2s1	nt	i	i	i	4.03	139.5
O=[N+]([O-])c1cccc(-c2nc(-c3ccccc3)no2)c1	i	i	139.9	i	3.8	137.7
